Positions of bridges follow the written chain, without caps; N, C: chain ends. Non-standard residues stand in square brackets, D forms with d. Residues, ends and D or L forms follow the SMILES beside them. 1Nal = N[C@@H](Cc1cccc2ccccc12)C(=O)O; Lys(Me2) = CN(C)CCCC[C@H](N)C(=O)O
Legend:
Type in all cases: cell-based
[1] = biological target: Sodium channel protein type 9 subunit alpha (Homo sapiens, UniProt Q15858); experiment: Inhibition of human Nav1.7 expressed in HEK293 cells assessed as inward peak current by ion-works quattro patch clamp electrophysiology method
Chain of Sodium channel protein type 9 subunit alpha (Q15858 whole entry): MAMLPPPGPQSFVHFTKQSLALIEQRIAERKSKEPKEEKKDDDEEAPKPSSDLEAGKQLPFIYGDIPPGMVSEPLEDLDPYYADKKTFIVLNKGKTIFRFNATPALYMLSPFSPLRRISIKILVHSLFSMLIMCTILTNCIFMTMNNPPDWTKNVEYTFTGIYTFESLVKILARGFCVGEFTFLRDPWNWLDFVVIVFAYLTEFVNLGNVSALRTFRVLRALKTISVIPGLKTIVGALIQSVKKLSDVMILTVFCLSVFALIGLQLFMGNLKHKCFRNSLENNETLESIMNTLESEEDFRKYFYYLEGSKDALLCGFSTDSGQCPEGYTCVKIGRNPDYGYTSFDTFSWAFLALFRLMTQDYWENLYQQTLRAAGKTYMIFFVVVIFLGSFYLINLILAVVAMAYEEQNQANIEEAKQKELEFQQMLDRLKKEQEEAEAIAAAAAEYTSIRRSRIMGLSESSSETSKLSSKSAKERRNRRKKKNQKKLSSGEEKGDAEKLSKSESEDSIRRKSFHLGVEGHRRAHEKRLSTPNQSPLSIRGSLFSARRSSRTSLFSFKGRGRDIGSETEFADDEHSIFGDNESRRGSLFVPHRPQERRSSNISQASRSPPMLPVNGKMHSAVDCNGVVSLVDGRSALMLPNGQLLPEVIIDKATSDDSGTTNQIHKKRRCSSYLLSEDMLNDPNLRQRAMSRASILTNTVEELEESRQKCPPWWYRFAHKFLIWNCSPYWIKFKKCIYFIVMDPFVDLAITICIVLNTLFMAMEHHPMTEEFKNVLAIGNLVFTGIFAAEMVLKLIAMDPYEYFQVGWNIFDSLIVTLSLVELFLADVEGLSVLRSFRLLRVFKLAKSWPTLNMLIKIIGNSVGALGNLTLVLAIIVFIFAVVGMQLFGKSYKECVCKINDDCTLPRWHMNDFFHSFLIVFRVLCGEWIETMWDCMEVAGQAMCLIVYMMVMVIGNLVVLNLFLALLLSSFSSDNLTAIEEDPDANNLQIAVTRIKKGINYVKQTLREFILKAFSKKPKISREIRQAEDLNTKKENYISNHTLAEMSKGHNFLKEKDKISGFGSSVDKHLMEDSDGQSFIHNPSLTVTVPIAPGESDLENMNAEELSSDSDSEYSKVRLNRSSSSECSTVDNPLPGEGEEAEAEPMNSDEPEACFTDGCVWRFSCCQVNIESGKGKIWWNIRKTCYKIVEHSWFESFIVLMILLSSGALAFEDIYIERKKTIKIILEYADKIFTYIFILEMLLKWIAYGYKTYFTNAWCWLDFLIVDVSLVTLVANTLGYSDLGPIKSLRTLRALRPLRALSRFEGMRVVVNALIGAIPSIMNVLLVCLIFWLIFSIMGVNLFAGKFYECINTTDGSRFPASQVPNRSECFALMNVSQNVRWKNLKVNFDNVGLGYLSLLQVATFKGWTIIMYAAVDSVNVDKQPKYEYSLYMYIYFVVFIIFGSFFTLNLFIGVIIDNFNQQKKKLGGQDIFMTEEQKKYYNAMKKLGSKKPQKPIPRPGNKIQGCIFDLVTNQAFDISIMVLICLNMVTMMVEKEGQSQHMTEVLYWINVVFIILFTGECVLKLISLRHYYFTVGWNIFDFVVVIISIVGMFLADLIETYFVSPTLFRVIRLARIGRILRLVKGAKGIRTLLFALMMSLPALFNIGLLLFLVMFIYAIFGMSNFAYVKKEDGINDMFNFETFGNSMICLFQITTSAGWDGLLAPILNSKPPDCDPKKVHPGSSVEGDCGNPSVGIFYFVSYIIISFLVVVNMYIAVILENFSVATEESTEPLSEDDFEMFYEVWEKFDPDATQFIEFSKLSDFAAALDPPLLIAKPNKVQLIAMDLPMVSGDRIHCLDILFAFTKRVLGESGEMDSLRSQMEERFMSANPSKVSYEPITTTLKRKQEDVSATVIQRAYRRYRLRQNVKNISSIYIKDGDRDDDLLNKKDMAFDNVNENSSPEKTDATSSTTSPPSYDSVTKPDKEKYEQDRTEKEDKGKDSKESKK

[2] = biological target: T1, Sodium channel protein type 5 subunit alpha (Homo sapiens, UniProt Q14524); experiment: Inhibition of human Nav1.5 expressed in HEK293 cells assessed as inward peak current by ion-works quattro patch clamp electrophysiology method
T1 sequence (Q14524 whole entry): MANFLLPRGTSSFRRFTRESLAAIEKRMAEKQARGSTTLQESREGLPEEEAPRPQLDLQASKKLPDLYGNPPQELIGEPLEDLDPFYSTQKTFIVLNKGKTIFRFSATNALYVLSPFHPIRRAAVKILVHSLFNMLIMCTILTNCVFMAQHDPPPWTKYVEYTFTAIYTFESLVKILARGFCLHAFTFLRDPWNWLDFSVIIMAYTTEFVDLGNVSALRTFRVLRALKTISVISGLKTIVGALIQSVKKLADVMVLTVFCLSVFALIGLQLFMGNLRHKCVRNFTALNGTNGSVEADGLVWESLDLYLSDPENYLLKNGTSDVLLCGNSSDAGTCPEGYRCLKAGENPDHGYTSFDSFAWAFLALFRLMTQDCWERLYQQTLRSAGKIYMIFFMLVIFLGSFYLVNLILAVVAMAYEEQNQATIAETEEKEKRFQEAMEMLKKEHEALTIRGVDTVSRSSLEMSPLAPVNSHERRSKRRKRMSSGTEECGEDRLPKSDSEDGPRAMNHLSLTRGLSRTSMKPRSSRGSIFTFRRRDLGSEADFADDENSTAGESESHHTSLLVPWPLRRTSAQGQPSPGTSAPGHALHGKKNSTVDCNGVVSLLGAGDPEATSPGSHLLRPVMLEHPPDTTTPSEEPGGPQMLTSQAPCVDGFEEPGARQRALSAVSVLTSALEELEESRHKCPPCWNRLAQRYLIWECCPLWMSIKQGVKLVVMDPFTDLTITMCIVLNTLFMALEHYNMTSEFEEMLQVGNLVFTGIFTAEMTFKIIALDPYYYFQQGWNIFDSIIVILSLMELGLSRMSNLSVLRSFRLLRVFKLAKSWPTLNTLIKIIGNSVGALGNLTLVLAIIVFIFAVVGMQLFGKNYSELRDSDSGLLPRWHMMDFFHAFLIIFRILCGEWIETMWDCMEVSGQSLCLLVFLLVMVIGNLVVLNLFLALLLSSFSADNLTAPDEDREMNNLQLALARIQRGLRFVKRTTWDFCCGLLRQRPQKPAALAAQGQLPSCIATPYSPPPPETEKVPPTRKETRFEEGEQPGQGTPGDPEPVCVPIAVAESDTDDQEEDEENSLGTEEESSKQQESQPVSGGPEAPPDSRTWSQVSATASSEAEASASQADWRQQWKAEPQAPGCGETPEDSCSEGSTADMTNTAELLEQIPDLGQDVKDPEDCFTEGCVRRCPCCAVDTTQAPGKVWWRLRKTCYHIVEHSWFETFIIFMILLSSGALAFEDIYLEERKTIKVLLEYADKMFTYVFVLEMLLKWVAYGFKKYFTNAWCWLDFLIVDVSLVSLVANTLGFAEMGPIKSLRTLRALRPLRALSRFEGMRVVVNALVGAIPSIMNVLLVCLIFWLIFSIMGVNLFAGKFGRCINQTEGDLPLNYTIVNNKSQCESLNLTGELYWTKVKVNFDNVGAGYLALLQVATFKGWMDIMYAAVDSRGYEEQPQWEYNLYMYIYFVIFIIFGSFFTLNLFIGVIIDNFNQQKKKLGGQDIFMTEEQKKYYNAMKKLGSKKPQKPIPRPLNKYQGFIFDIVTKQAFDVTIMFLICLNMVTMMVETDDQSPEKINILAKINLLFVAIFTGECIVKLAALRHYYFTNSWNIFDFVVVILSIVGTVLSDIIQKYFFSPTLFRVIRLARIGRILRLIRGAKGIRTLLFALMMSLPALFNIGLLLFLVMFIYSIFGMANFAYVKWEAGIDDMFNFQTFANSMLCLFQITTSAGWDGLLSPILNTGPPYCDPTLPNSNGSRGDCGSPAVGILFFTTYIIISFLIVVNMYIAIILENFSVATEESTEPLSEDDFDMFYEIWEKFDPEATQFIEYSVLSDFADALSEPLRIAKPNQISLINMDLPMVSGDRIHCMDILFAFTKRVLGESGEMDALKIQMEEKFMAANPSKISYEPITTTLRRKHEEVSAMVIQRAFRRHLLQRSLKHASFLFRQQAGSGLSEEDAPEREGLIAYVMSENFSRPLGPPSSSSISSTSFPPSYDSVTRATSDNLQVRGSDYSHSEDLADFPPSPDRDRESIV
In short: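 Stable HEK293 line expressing human NaV1.5, recorded by population patch clamp on the IonWorks Quattro.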

[3] = biological target: T1, Sodium channel protein type 5 subunit alpha; experiment: Inhibition of human Nav1.5 expressed in HEK293 cells by whole cell patch clamp electrophysiology method
In short: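 Stable HEK293 line expressing human NaV1.5, recorded on the PatchXpress 7000A. Percent inhibition versus concentration was pooled from at least 10 cells, with two to three points per concentration. The pooled set was fitted with a four-parameter Hill equation to give a single IC50 curve.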

Structure (SMILES)	IC50 [1]	IC50 [2]	IC50 [3]
CC[C@H](C)[C@@H]1NC(=O)[C@@H]2CSSC[C@@H]3NC(=O)[C@H](C(C)C)NC(=O)[C@H](CC(C)C)NC(=O)[C@H](CC(N)=O)NC(=O)[C@@H]4CCCN4C(=O)[C@H](CCCNC(=N)N)NC(=O)[C@H](CSSC[C@H](NC(=O)[C@@H](N)CC(=O)O)C(=O)N[C@@H](CC(C)C)C(=O)N[C@@H](CCCNC(=N)N)C(=O)N[C@@H](Cc4ccccc4)C(=O)N[C@@H](CCSC)C(=O)N[C@@H](CCCNC(=N)N)C(=O)N[C@@H](CCCCN)C(=O)N2)NC(=O)[C@H](CSSC[C@@H](C(=O)N[C@@H](CCCCN)C(=O)N[C@@H](Cc2ccc(O)cc2)C(=O)N[C@H](C(=O)N[C@@H](Cc2ccccc2)C(N)=O)C(C)C)NC(=O)[C@H](Cc2c[nH]c4ccccc24)NC(=O)[C@H](CCCCN)NC(=O)[C@H](Cc2cnc[nH]2)NC(=O)[C@H]([C@@H](C)O)NC(=O)[C@H](CCCNC(=N)N)NC(=O)[C@H](CO)NC3=O)NC(=O)[C@H](CCCCN)NC(=O)[C@H](CC(=O)O)NC(=O)[C@H](CC(N)=O)NC(=O)[C@H](CC(=O)O)NC(=O)[C@@H]2CCCN2C1=O (H-DCLRFMRKCIPDNDKCCRPNLVCSRTHKWCKYVF-NH2; disulfide 2-17, 9-23, 16-30)	0.23 µM	> 5 µM	4.5 µM
CC[C@H](C)[C@@H]1NC(=O)[C@@H]2CSSC[C@@H]3NC(=O)[C@H](C(C)C)NC(=O)[C@H](CC(C)C)NC(=O)[C@H](CC(N)=O)NC(=O)[C@@H]4CCCN4C(=O)[C@H](CCCNC(=N)N)NC(=O)[C@H](CSSC[C@H](NC(=O)[C@@H](N)CC(=O)O)C(=O)N[C@@H](CC(C)C)C(=O)NCC(=O)N[C@@H](Cc4ccccc4)C(=O)N[C@@H](CCSC)C(=O)N[C@@H](CCCNC(=N)N)C(=O)N[C@@H](CCCCN)C(=O)N2)NC(=O)[C@H](CSSC[C@@H](C(=O)N[C@@H](CCCCN)C(=O)N[C@@H](Cc2cccc4ccccc24)C(=O)N[C@H](C(=O)N[C@@H](Cc2ccccc2)C(N)=O)C(C)C)NC(=O)[C@H](Cc2c[nH]c4ccccc24)NC(=O)[C@H](CCCCN)NC(=O)[C@H](Cc2cnc[nH]2)NC(=O)[C@H]([C@@H](C)O)NC(=O)[C@H](CCCNC(=N)N)NC(=O)[C@H](CO)NC3=O)NC(=O)[C@H](CCCCN)NC(=O)[C@H](CC(=O)O)NC(=O)[C@H](CC(N)=O)NC(=O)[C@H](CC(=O)O)NC(=O)[C@@H]2CCCN2C1=O (H-DCLGFMRKCIPDNDKCCRPNLVCSRTHKWCK[1Nal]VF-NH2; disulfide 2-17, 9-23, 16-30)	0.009 µM	3.5 µM	1 µM
CC[C@H](C)[C@@H]1NC(=O)[C@@H]2CSSC[C@@H]3NC(=O)[C@H](C(C)C)NC(=O)[C@H](CC(C)C)NC(=O)[C@H](CC(N)=O)NC(=O)[C@@H]4CCCN4C(=O)[C@H](CCCNC(=N)N)NC(=O)[C@H](CSSC[C@H](NC(=O)[C@@H](N)CC(=O)O)C(=O)N[C@@H](CC(C)C)C(=O)N[C@@H](CCCCN)C(=O)N[C@@H](Cc4ccccc4)C(=O)N[C@@H](CCSC)C(=O)N[C@@H](CCCNC(=N)N)C(=O)N[C@@H](CCCCN)C(=O)N2)NC(=O)[C@H](CSSC[C@@H](C(=O)N[C@@H](CCCCN)C(=O)N[C@@H](Cc2ccc(O)cc2)C(=O)N[C@H](C(=O)N[C@@H](Cc2ccccc2)C(N)=O)C(C)C)NC(=O)[C@H](Cc2c[nH]c4ccccc24)NC(=O)[C@H](CCCCN)NC(=O)[C@H](Cc2cnc[nH]2)NC(=O)[C@H]([C@@H](C)O)NC(=O)[C@H](CCCNC(=N)N)NC(=O)[C@H](CO)NC3=O)NC(=O)[C@H](CCCCN)NC(=O)[C@H](CC(=O)O)NC(=O)[C@H](CC(N)=O)NC(=O)[C@H](CC(=O)O)NC(=O)[C@@H]2CCCN2C1=O (H-DCLKFMRKCIPDNDKCCRPNLVCSRTHKWCKYVF-NH2; disulfide 2-17, 9-23, 16-30)	0.21 µM	> 5 µM	10.1 µM
CC[C@H](C)[C@@H]1NC(=O)[C@@H]2CSSC[C@@H]3NC(=O)[C@H](C(C)C)NC(=O)[C@H](CC(C)C)NC(=O)[C@H](CC(N)=O)NC(=O)[C@@H]4CCCN4C(=O)[C@H](CCCNC(=N)N)NC(=O)[C@H](CSSC[C@H](NC(=O)[C@@H](N)CC(=O)O)C(=O)N[C@@H](CC(C)C)C(=O)NCC(=O)N[C@@H](Cc4ccccc4)C(=O)N[C@@H](CCSC)C(=O)N[C@@H](CCCNC(=N)N)C(=O)N[C@@H](CCCCN)C(=O)N2)NC(=O)[C@H](CSSC[C@@H](C(=O)N[C@@H](CCCCN)C(=O)N[C@@H](Cc2ccc(O)cc2)C(=O)N[C@H](C(=O)N[C@@H](Cc2ccccc2)C(N)=O)C(C)C)NC(=O)[C@H](Cc2cccc4ccccc24)NC(=O)[C@H](CCCCN)NC(=O)[C@H](Cc2cnc[nH]2)NC(=O)[C@H]([C@@H](C)O)NC(=O)[C@H](CCCNC(=N)N)NC(=O)[C@H](CO)NC3=O)NC(=O)[C@H](CCCCN)NC(=O)[C@H](CC(=O)O)NC(=O)[C@H](CC(N)=O)NC(=O)[C@H](CC(=O)O)NC(=O)[C@@H]2CCCN2C1=O (H-DCLGFMRKCIPDNDKCCRPNLVCSRTHK[1Nal]CKYVF-NH2; disulfide 2-17, 9-23, 16-30)	–	> 5 µM	> 10 µM
CC[C@H](C)[C@@H]1NC(=O)[C@@H]2CSSC[C@@H]3NC(=O)[C@H](C(C)C)NC(=O)[C@H](CC(C)C)NC(=O)[C@H](CC(N)=O)NC(=O)[C@@H]4CCCN4C(=O)[C@H](CCCN/C(=N/C)NC)NC(=O)[C@H](CSSC[C@H](NC(=O)[C@@H](N)CC(=O)O)C(=O)N[C@@H](CC(C)C)C(=O)NCC(=O)N[C@@H](Cc4ccccc4)C(=O)N[C@@H](CCSC)C(=O)N[C@@H](CCCNC(=N)N)C(=O)N[C@@H](CCCCN)C(=O)N2)NC(=O)[C@H](CSSC[C@@H](C(=O)N[C@@H](CCCCN)C(=O)N[C@@H](Cc2ccc(O)cc2)C(=O)N[C@H](C(=O)N[C@@H](Cc2ccccc2)C(N)=O)C(C)C)NC(=O)[C@H](Cc2c[nH]c4ccccc24)NC(=O)[C@H](CCCCN)NC(=O)[C@H](Cc2cnc[nH]2)NC(=O)[C@H]([C@@H](C)O)NC(=O)[C@H](CCCNC(=N)N)NC(=O)[C@H](CO)NC3=O)NC(=O)[C@H](CCCCN)NC(=O)[C@H](CC(=O)O)NC(=O)[C@H](CC(N)=O)NC(=O)[C@H](CC(=O)O)NC(=O)[C@@H]2CCCN2C1=O	–	> 5 µM	> 10 µM
CC[C@H](C)[C@@H]1NC(=O)[C@@H]2CSSC[C@@H]3NC(=O)[C@H](C(C)C)NC(=O)[C@H](CC(C)C)NC(=O)[C@H](CC(N)=O)NC(=O)[C@@H]4CCCN4C(=O)[C@H](CCCNC(=N)N)NC(=O)[C@H](CSSC[C@H](NC(=O)[C@@H](N)CC(=O)O)C(=O)N[C@@H](CC(C)C)C(=O)NCC(=O)N[C@@H](Cc4ccccc4)C(=O)N[C@@H](CCSC)C(=O)N[C@@H](CCCNC(=N)N)C(=O)N[C@@H](CCCCN)C(=O)N2)NC(=O)[C@H](CSSC[C@@H](C(=O)N[C@@H](CCCCN)C(=O)N[C@@H](Cc2ccc(O)cc2)C(=O)N[C@H](C(=O)N[C@@H](Cc2ccccc2)C(=O)O)C(C)C)NC(=O)[C@H](Cc2c[nH]c4ccccc24)NC(=O)[C@H](CCCCN)NC(=O)[C@H](Cc2cnc[nH]2)NC(=O)[C@H]([C@@H](C)O)NC(=O)[C@H](CCCNC(=N)N)NC(=O)[C@H](CO)NC3=O)NC(=O)[C@H](CCCCN)NC(=O)[C@H](CC(=O)O)NC(=O)[C@H](CC(N)=O)NC(=O)[C@H](CC(=O)O)NC(=O)[C@@H]2CCCN2C1=O (stereo in doubt)	–	> 5 µM	> 10 µM
CC[C@H](C)[C@@H]1NC(=O)[C@@H]2CSSC[C@@H]3NC(=O)[C@H](C(C)C)NC(=O)[C@H](CC(C)C)NC(=O)[C@H](CC(N)=O)NC(=O)[C@@H]4CCCN4C(=O)[C@H](CCCNC(=N)N)NC(=O)[C@H](CSSC[C@H](NC(=O)[C@@H](N)CC(=O)O)C(=O)N[C@@H](CC(C)C)C(=O)NCC(=O)N[C@@H](Cc4ccccc4)C(=O)N[C@@H](CCSC)C(=O)N[C@@H](CCCNC(=N)N)C(=O)N[C@@H](CCCCN)C(=O)N2)NC(=O)[C@H](CSSC[C@@H](C(=O)N[C@@H](CCCCN)C(=O)N[C@@H](Cc2ccc(O)cc2)C(=O)N[C@H](C(=O)N[C@@H](Cc2ccccc2)C(N)=O)C(C)C)NC(=O)[C@H](Cc2c[nH]c4ccccc24)NC(=O)[C@H](CCC(N)=O)NC(=O)[C@H](Cc2cnc[nH]2)NC(=O)[C@H]([C@@H](C)O)NC(=O)[C@H](CCCNC(=N)N)NC(=O)[C@H](CO)NC3=O)NC(=O)[C@H](CCCCN)NC(=O)[C@H](CC(=O)O)NC(=O)[C@H](CC(N)=O)NC(=O)[C@H](CC(=O)O)NC(=O)[C@@H]2CCCN2C1=O (H-DCLGFMRKCIPDNDKCCRPNLVCSRTHQWCKYVF-NH2; disulfide 2-17, 9-23, 16-30)	0.2 µM	–	> 10 µM
CC[C@H](C)[C@@H]1NC(=O)[C@@H]2CSSC[C@@H]3NC(=O)[C@H](C(C)C)NC(=O)[C@H](CC(C)C)NC(=O)[C@H](CC(N)=O)NC(=O)[C@@H]4CCCN4C(=O)[C@H](CCCCN(C)C)NC(=O)[C@H](CSSC[C@H](NC(=O)[C@@H](N)CC(=O)O)C(=O)N[C@@H](CC(C)C)C(=O)NCC(=O)N[C@@H](Cc4ccccc4)C(=O)N[C@@H](CCSC)C(=O)N[C@@H](CCCNC(=N)N)C(=O)N[C@@H](CCCCN)C(=O)N2)NC(=O)[C@H](CSSC[C@@H](C(=O)N[C@@H](CCCCN)C(=O)N[C@@H](Cc2ccc(O)cc2)C(=O)N[C@H](C(=O)N[C@@H](Cc2ccccc2)C(N)=O)C(C)C)NC(=O)[C@H](Cc2c[nH]c4ccccc24)NC(=O)[C@H](CCCCN)NC(=O)[C@H](Cc2cnc[nH]2)NC(=O)[C@H]([C@@H](C)O)NC(=O)[C@H](CCCNC(=N)N)NC(=O)[C@H](CO)NC3=O)NC(=O)[C@H](CCCCN)NC(=O)[C@H](CC(=O)O)NC(=O)[C@H](CC(N)=O)NC(=O)[C@H](CC(=O)O)NC(=O)[C@@H]2CCCN2C1=O (H-DCLGFMRKCIPDNDKCC[Lys(Me2)]PNLVCSRTHKWCKYVF-NH2; disulfide 2-17, 9-23, 16-30)	–	> 5 µM	> 10 µM

Source: ChEMBL document CHEMBL3797186, “Single Residue Substitutions That Confer Voltage-Gated Sodium Ion Channel Subtype Selectivity in the NaV1.7 Inhibitory Peptide GpTx-1” (J Med Chem, 2016)
